Source: ChEMBL document CHEMBL4665863 (Bioorg Med Chem, 2020)
≈ marks a conversion by molar mass, not a printed value. Calls of active or inactive are those of the source. No cut-off for these calls is given here.

Legend:
Staphylococcus aureus [1] = assay: Bacteriostatic activity against Staphylococcus aureus clinical isolate assessed as ratio of MBC to MIC; type: functional
Staphylococcus aureus [2] = assay: Bactericidal activity against Staphylococcus aureus ATCC25923 assessed as reduction in number of colony forming units incubated for 24 hrs followed by re-plating and reincubation on tryptic soy agar plate for 24 hrs; type: functional
Bacillus subtilis [3] = assay: Inhibition of ftsZ in Bacillus subtilis assessed as increase in enzyme polymerization kinetics at 5 ug/ml measured for 30 mins by microtiter plate-based light scattering assay; conditions: dose 5.0 µg/ml
Outline: (§1)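 Purified recombinant B. subtilis FtsZ was used. Polymerization was followed as light scattering in microtiter plates, read as time-dependent absorbance at 340 nm at several compound concentrations. Vehicle, CIP and LIN served as controls.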

Staphylococcus aureus [4] = assay: Bactericidal activity against Staphylococcus aureus clinical isolate assessed as reduction in number of colony forming units at 0.5 times MIC incubated for 24 hrs by Time-kill assay; type: functional, organism-based
Bacillus subtilis [5] = assay: Antibacterial activity against Bacillus subtilis ATCC9372 incubated for 24 hrs by CLSI-based broth microdilution method; type: functional
Staphylococcus aureus [6] = assay: Bactericidal activity against methicillin-resistant Staphylococcus aureus ATCC43300 assessed as reduction in number of colony forming units incubated for 24 hrs followed by re-plating and reincubation on tryptic soy agar plate for 24 hrs; type: functional
Staphylococcus aureus [7] = assay: Bactericidal activity against Staphylococcus aureus clinical isolate assessed as reduction in number of colony forming units at 1XMIC incubated for 24 hrs by Time-kill assay; type: functional
Staphylococcus aureus [8] = assay: Potency index, ratio of PC190723 MIC to test compound MIC for antibacterial activity against penicillin-resistant Staphylococcus aureus incubated for 24 hrs by CLSI-based broth microdilution method; type: functional
Staphylococcus aureus [9] = assay: Bacteriostatic activity against penicillin-resistant Staphylococcus aureus assessed as ratio of MBC to MIC; type: functional
Staphylococcus aureus [10] = assay: Antibacterial activity against methicillin-resistant Staphylococcus aureus ATCC43300 incubated for 24 hrs by CLSI-based broth microdilution method; type: functional
Staphylococcus aureus [11] = assay: Bacteriostatic activity against Staphylococcus aureus ATCC25923 assessed as ratio of MBC to MIC; type: functional
Staphylococcus aureus [12] = assay: Potency index, ratio of linezolid MIC to test compound MIC for antibacterial activity against penicillin-resistant Staphylococcus aureus incubated for 24 hrs by CLSI-based broth microdilution method; type: functional
Staphylococcus aureus [13] = assay: Potency index, ratio of linezolid MIC to test compound MIC for antibacterial activity against methicillin-resistant Staphylococcus aureus ATCC43300 incubated for 24 hrs by CLSI-based broth microdilution method; type: functional
Staphylococcus aureus [14] = assay: Antibacterial activity against Staphylococcus aureus ATCC25923 incubated for 24 hrs by CLSI-based broth microdilution method; type: functional
Bacillus pumilus = assay: Antibacterial activity against Bacillus pumilus CMCC63202 incubated for 24 hrs by CLSI-based broth microdilution method; type: functional
Staphylococcus aureus [15] = assay: Antibacterial activity against Staphylococcus aureus clinical isolate incubated for 24 hrs by CLSI-based broth microdilution method; type: functional
Staphylococcus aureus [16] = assay: Bacteriostatic activity against methicillin-resistant Staphylococcus aureus ATCC43300 assessed as ratio of MBC to MIC; type: functional
Staphylococcus aureus [17] = assay: Bactericidal activity against Staphylococcus aureus clinical isolate assessed as reduction in number of colony forming units incubated for 24 hrs followed by re-plating and reincubation on tryptic soy agar plate for 24 hrs; type: functional
Staphylococcus aureus [18] = assay: Bactericidal activity against Staphylococcus aureus clinical isolate assessed as reduction in number of colony forming units at 4XMIC incubated for 9 hrs by Time-kill assay; type: functional
HeLa = assay: Cytotoxicity against human Hela cells assessed as reduction in cell viability incubated for 48 hrs by MTT assay; type: cell-based
Outline: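 HeLa (human cervical cancer) cells were exposed continuously for 48 h, and viability was read by MTT.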

Staphylococcus aureus [19] = assay: Potency index, ratio of ciprofloxacin MIC to test compound MIC for antibacterial activity against methicillin-resistant Staphylococcus aureus ATCC43300 incubated for 24 hrs by CLSI-based broth microdilution method; type: functional
Staphylococcus aureus [20] = assay: Inhibition of FtsZ in Staphylococcus aureus clinical isolate assessed as inhibition of bacterial cell elongation by measuring bacterial cell diameter at 0.25 ug/ml incubated for 18 hrs by phase contrast microscopic analysis (reference value: 0.79 +/- 0.05 um); conditions: dose 0.25 µg/ml
Bacillus subtilis [21] = assay: Inhibition of ftsZ in Bacillus subtilis assessed as increase in enzyme polymerization kinetics measured for 30 mins by microtiter plate-based light scattering assay; outline: as §1
Bacillus subtilis [22] = assay: Inhibition of FtsZ in Bacillus subtilis ATCC9372 assessed as inhibition of bacterial cell elongation by measuring bacterial cell length at 0.25 ug/ml incubated for 18 hrs by phase contrast microscopic analysis (reference value: 2.28 +/- 0.29 um); conditions: dose 0.25 µg/ml
Outline: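 Compound at 0.25 μg/mL, compared with untreated cells, imaged by microscopy. For B. subtilis ATCC9372, cell length was measured (n = 15). For S. aureus ATCC CI, cell diameter was measured (n = 15). Mean and SD were reported.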

Staphylococcus aureus [23] = assay: Bactericidal activity against penicillin-resistant Staphylococcus aureus assessed as reduction in number of colony forming units incubated for 24 hrs followed by re-plating and reincubation on tryptic soy agar plate for 24 hrs; type: functional
Escherichia coli = assay: Antibacterial activity against Escherichia coli ATCC25922 incubated for 24 hrs by CLSI-based broth microdilution method; type: functional; conditions: ATCC 25922
Pseudomonas aeruginosa = assay: Antibacterial activity against Pseudomonas aeruginosa ATCC27853 incubated for 24 hrs by CLSI-based broth microdilution method; type: functional
Staphylococcus aureus [24] = assay: In-vivo antibacterial activity against Staphylococcus aureus infected in KM mouse model assessed as reduction in bacterial load in blood at 10 mg/kg, iv administered thrice daily and measured after 48 hrs; type: functional, organism-based
Outline: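 Groups of four KM mice (average 20 g) were infected i.v. with 8.5 × 10⁸ CFU of a clinical S. aureus isolate resistant to CIP and ERY, in 0.15 mL saline. Treatment was 10 mg/kg i.v. three times daily. Vehicle was 2% DMAC, 30% PEG400/PG (1:1) and 5% HPβCD in water; vehicle and LIN arms were included. At 48 h, retro-orbital blood (0.1 mL) was plated on TSA for CFU counts.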

Staphylococcus aureus [25] = assay: Potency index, ratio of PC190723 MIC to test compound MIC for antibacterial activity against methicillin-resistant Staphylococcus aureus ATCC43300 incubated for 24 hrs by CLSI-based broth microdilution method; type: functional
Staphylococcus aureus [26] = assay: Antibacterial activity against penicillin-resistant Staphylococcus aureus incubated for 24 hrs by CLSI-based broth microdilution method; type: functional
Staphylococcus aureus [27] = assay: Bactericidal activity against Staphylococcus aureus clinical isolate assessed as reduction in number of colony forming units at 2XMIC incubated for 12 hrs by Time-kill assay; type: functional

## CCCCc1ccc(C2=NOC(COc3ccc(F)c(C(N)=O)c3F)C2)cc1 (stereo unspecified)
Staphylococcus aureus [1]
  Ratio: 1
Staphylococcus aureus [2]
  MBC: 0.5 µg/mL (≈ 1.29 µM)
Bacillus subtilis [3]
  FtsZ polymerization increase (active/inactive call): Active
Staphylococcus aureus [4]
  Activity: Active
Bacillus subtilis [5]
  MIC: 0.5 µg/mL (≈ 1.29 µM)
Staphylococcus aureus [6]
  MBC: 0.5 µg/mL (≈ 1.29 µM)
Staphylococcus aureus [7]
  Activity: <1 10^3CFU/ml
Staphylococcus aureus [8]
  Ratio: 2
Staphylococcus aureus [9]
  Ratio: 2
Staphylococcus aureus [10]
  MIC: 0.25 µg/mL (≈ 0.644 µM)
Staphylococcus aureus [11]
  Ratio: 1
Staphylococcus aureus [12]
  Ratio: 2
Staphylococcus aureus [13]
  Ratio: 8
Staphylococcus aureus [14]
  MIC: 0.5 µg/mL (≈ 1.29 µM)
Bacillus pumilus
  MIC: ≤ 0.125 µg/mL
Staphylococcus aureus [15]
  MIC: 0.5 µg/mL (≈ 1.29 µM)
Staphylococcus aureus [16]
  Ratio: 2
Staphylococcus aureus [17]
  MBC: 0.5 µg/mL (≈ 1.29 µM)
Staphylococcus aureus [18]
  Activity: <1 10^3CFU/ml
HeLa
  IC50: > 64 µg/mL
Staphylococcus aureus [19]
  Ratio: 64
Staphylococcus aureus [20]
  cell diameter: 2.41 µm
Bacillus subtilis [21]
  inhibition: Dose-dependent effect
Bacillus subtilis [22]
  cell length: 29.3 µm
Staphylococcus aureus [23]
  MBC: 1 µg/mL (≈ 2.57 µM)
Escherichia coli
  MIC: > 64 µg/mL
Pseudomonas aeruginosa
  MIC: > 64 µg/mL
Staphylococcus aureus [24]
  Activity: Active
Staphylococcus aureus [25]
  Ratio: 4
Staphylococcus aureus [26]
  MIC: 0.5 µg/mL (≈ 1.29 µM)
Staphylococcus aureus [27]
  Activity: <1 10^3CFU/ml
